Assay results from ChEMBL document CHEMBL4689842, “EUbOPEN Chemogenomics Library wave 1” (2021).

Tested on: U2OS
Test: Multiplex assay against U2OS
Assay type: toxicity, cell-based
Conditions: human
Outline: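 Four dyes were applied at seeding to live cells: Hoechst33342, BioTracker Green Microtubule Cytoskeleton Dye, MitoTracker Red and Annexin V Alexa Fluor 680. Imaging after compound addition used a CQ1 microscope at 37°C and 5% CO2. CellPathfinder machine-learning gating then sorted cells into Hoechst high-intensity objects or normal cells, normal cells into healthy, pyknosed or fragmented nuclei, and pyknosed cells into mitotic or apoptotic, with tubulin, mitochondrial-mass and membrane-permeability phenotypes given as per cents of healthy-nucleus cells.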

[1] = 12 h, 1 µM, compound concentration 1 uM, replicate 1
[2] = 12 h, 1 µM, compound concentration 1 uM, replicate 2
[3] = 12 h, 10 µM, compound concentration 10 uM, replicate 1
[4] = 12 h, 10 µM, compound concentration 10 uM, replicate 2
[5] = 24 h, 1 µM, compound concentration 1 uM, replicate 1
[6] = 24 h, 1 µM, compound concentration 1 uM, replicate 2
[7] = 24 h, 10 µM, compound concentration 10 uM, replicate 1
[8] = 24 h, 10 µM, compound concentration 10 uM, replicate 2
[9] = 48 h, 1 µM, compound concentration 1 uM, replicate 1
[10] = 48 h, 1 µM, compound concentration 1 uM, replicate 2
[11] = 48 h, 10 µM, compound concentration 10 uM, replicate 1
[12] = 48 h, 10 µM, compound concentration 10 uM, replicate 2

## CN(C)C(=O)N[C@H]1CC[C@H](CCN2CCN(c3cccc(Cl)c3Cl)CC2)CC1.Cl [CARIPRAZINE HYDROCHLORIDE]
[1]
  Population Apoptotic (%): 20%
  Population Fragmented Nuclei (%): 14%
  Population Healthy Nuclei (%): 79%
  Population Hoechst High Intensity Objects (%): 8%
  Population Membrane Permeable-Phenotype (%): 4%
  Population Mitotic Cells (%): 80%
  Population Normal (%): 91%
  Population Pyknosed Nuclei (%): 6%
  Population Tubulin-Different-Phenotype (%): 14%
  Total Cell Count: 84
[2]
  Population Apoptotic (%): 60%
  Population Fragmented Nuclei (%): 7%
  Population Healthy Nuclei (%): 84%
  Population Hoechst High Intensity Objects (%): 6%
  Population Membrane Permeable-Phenotype (%): 6%
  Population Mitochondria Different-Phenotype (%): 29%
  Population Mitotic Cells (%): 40%
  Population Normal (%): 93%
  Population Pyknosed Nuclei (%): 8%
  Population Tubulin-Different-Phenotype (%): 22%
  Total Cell Count: 61
[3]
  Population Apoptotic (%): 50%
  Population Fragmented Nuclei (%): 15%
  Population Healthy Nuclei (%): 59%
  Population Hoechst High Intensity Objects (%): 8%
  Population Membrane Permeable-Phenotype (%): 14%
  Population Mitochondria Different-Phenotype (%): 97%
  Population Mitotic Cells (%): 50%
  Population Normal (%): 91%
  Population Tubulin-Different-Phenotype (%): 100%
  Total Cell Count: 78
[4]
  Population Apoptotic (%): 36%
  Population Fragmented Nuclei (%): 17%
  Population Healthy Nuclei (%): 57%
  Population Hoechst High Intensity Objects (%): 3%
  Population Membrane Permeable-Phenotype (%): 47%
  Population Mitochondria Different-Phenotype (%): 95%
  Population Mitotic Cells (%): 63%
  Population Normal (%): 96%
  Population Pyknosed Nuclei (%): 25%
  Population Tubulin-Different-Phenotype (%): 95%
  Total Cell Count: 79
[5]
  Population Apoptotic (%): 41%
  Population Fragmented Nuclei (%): 13%
  Population Healthy Nuclei (%): 73%
  Population Hoechst High Intensity Objects (%): 9%
  Population Membrane Permeable-Phenotype (%): 4%
  Population Mitochondria Different-Phenotype (%): 17%
  Population Mitotic Cells (%): 58%
  Population Normal (%): 90%
  Population Pyknosed Nuclei (%): 13%
  Population Tubulin-Different-Phenotype (%): 8%
  Total Cell Count: 102
[6]
  Population Apoptotic (%): 66%
  Population Fragmented Nuclei (%): 6%
  Population Healthy Nuclei (%): 84%
  Population Hoechst High Intensity Objects (%): 4%
  Population Membrane Permeable-Phenotype (%): 7%
  Population Mitochondria Different-Phenotype (%): 22%
  Population Mitotic Cells (%): 33%
  Population Normal (%): 95%
  Population Pyknosed Nuclei (%): 9%
  Population Tubulin-Different-Phenotype (%): 14%
  Total Cell Count: 67
[7]
  Population Apoptotic (%): 57%
  Population Fragmented Nuclei (%): 13%
  Population Healthy Nuclei (%): 57%
  Population Hoechst High Intensity Objects (%): 13%
  Population Membrane Permeable-Phenotype (%): 28%
  Population Mitochondria Different-Phenotype (%): 97%
  Population Mitotic Cells (%): 42%
  Population Normal (%): 86%
  Population Pyknosed Nuclei (%): 28%
  Total Cell Count: 84
[8]
  Population Apoptotic (%): 94%
  Population Fragmented Nuclei (%): 23%
  Population Healthy Nuclei (%): 55%
  Population Hoechst High Intensity Objects (%): 3%
  Population Membrane Permeable-Phenotype (%): 42%
  Population Mitochondria Different-Phenotype (%): 95%
  Population Mitotic Cells (%): 5%
  Population Normal (%): 96%
  Population Pyknosed Nuclei (%): 20%
  Population Tubulin-Different-Phenotype (%): 95%
  Total Cell Count: 87
[9]
  Population Apoptotic (%): 27%
  Population Fragmented Nuclei (%): 9%
  Population Hoechst High Intensity Objects (%): 6%
  Population Membrane Permeable-Phenotype (%): 0%
  Population Mitochondria Different-Phenotype (%): 12%
  Population Mitotic Cells (%): 72%
  Population Normal (%): 93%
  Population Pyknosed Nuclei (%): 8%
  Population Tubulin-Different-Phenotype (%): 7%
  Total Cell Count: 140
[10]
  Population Apoptotic (%): 50%
  Population Fragmented Nuclei (%): 6%
  Population Healthy Nuclei (%): 82%
  Population Hoechst High Intensity Objects (%): 2%
  Population Membrane Permeable-Phenotype (%): 9%
  Population Mitochondria Different-Phenotype (%): 15%
  Population Mitotic Cells (%): 50%
  Population Normal (%): 97%
  Population Pyknosed Nuclei (%): 10%
  Population Tubulin-Different-Phenotype (%): 13%
  Total Cell Count: 94
[11]
  Population Apoptotic (%): 79%
  Population Fragmented Nuclei (%): 12%
  Population Healthy Nuclei (%): 59%
  Population Hoechst High Intensity Objects (%): 13%
  Population Membrane Permeable-Phenotype (%): 26%
  Population Mitochondria Different-Phenotype (%): 96%
  Population Mitotic Cells (%): 20%
  Population Normal (%): 86%
  Population Pyknosed Nuclei (%): 27%
  Population Tubulin-Different-Phenotype (%): 96%
  Total Cell Count: 101
[12]
  Population Apoptotic (%): 70%
  Population Fragmented Nuclei (%): 20%
  Population Healthy Nuclei (%): 53%
  Population Hoechst High Intensity Objects (%): 2%
  Population Membrane Permeable-Phenotype (%): 42%
  Population Mitochondria Different-Phenotype (%): 89%
  Population Mitotic Cells (%): 29%
  Population Normal (%): 97%
  Population Pyknosed Nuclei (%): 25%
  Population Tubulin-Different-Phenotype (%): 82%
  Total Cell Count: 108
